NS3 helicase inh = inhibitors of HCV NS3 helicase, primary screen, biochemical, Cy5 molecular beacon fluorescence; Hepatitis C virus NS3 helicase; NS3 helicase DNA unwinding; inhibition, % at 10.9 µM; actives 0.56% (n = 290,000); AID 1800, 2009;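 active means inhibition above the mean of all tested compounds plus 3 SD, set per campaign, cut at about 35% in these data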;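 further: 0% = DMSO wells and 100% = thioflavine S control wells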
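System: NS3 helicase fragment of HCV / Schedule: 1 h at 25 °C / Control set: DMSO alone as 0% and 110 µM thioflavine S as 100% / Reagent: Cy5/quencher beacon DNA duplex and ATP to start / Technique: Cy5 fluorescence / Replication: singlicate / Evaluation: % inhibition of end-to-start signal ratio versus controls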
MBD2 DNA inh = inhibitors of MBD2 binding to methylated DNA, primary screen, biochemical, TR-FRET, DNA-binding domain, human; Methyl-CpG-binding domain protein 2 (Homo sapiens), Q9UBB5; MBD2 binding to methylated oligonucleotide; inhibition, % at 4.4 µM; actives 0.31% (n = 370,000); in the data active means inhibition above about 13%
SUMO1 PPI mod = modulators of SUMO1 protein-protein interactions, primary screen, biochemical, uHTS | AID 602429, 2012 | Small ubiquitin-related modifier 1 (Homo sapiens), P63165 | actives 0.33% (n = 360,000) | inhibition, % at 20 µM | SUMO1 binding to a labelled peptide, TR-FRET, 1 h
UHRF1 binding = UHRF1 methylated DNA binding inhibitors, primary screen, counter-screen for MBD2 inhibitor project, biochemical, TR-FRET, human UHRF1, single concentration; inhibition, % at 4.4 µM; AID 687016, 2013; UHRF1 binding to methylated oligo; actives 0.75% (n = 370,000); in the data active means inhibition above about 21%;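 further: UHRF1 SRA domain binding a hemimethylated CpG hairpin DNA probe; 0% = median of test compound wells and 100% = reference inhibitor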
Pemphigus Ab inh = inhibitors of pemphigus antibody binding to DSG3, primary screen, biochemical, bead-based, flow cytometry, scFv-GFP. Desmoglein-3 (Homo sapiens), P32926. DSG3-coupled beads, scFv-anti-DSG3-GFP binding; active compounds read low. binding (percent of control), % at 10 µM. actives 0.48% (n = 310,000). AID 588358, 2011;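 active means binding more than 3 SD below its plate's average and above zero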;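 further: hits lower antibody fragment binding to DSG3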
DNMT1 block = human DNMT1 methyltransferase inhibitors, primary screen, biochemical, molecular beacon, fluorescence, HinP1I cleavage, uHTS; DNA (cytosine-5)-methyltransferase 1 (Homo sapiens), P26358; inhibition (reported as % activation of signal), % at 10 µM; actives 0.83% (n = 360,000); in the data active means inhibition above about 50%
NS3 helicase cf = HCV NS3 helicase inhibitors, retest, confirmation, biochemical, Cy5 molecular beacon fluorescence, triplicate. shares compounds with NS3 helicase inh. NS3 helicase DNA unwinding. inhibition, % at 10.9 µM. actives 31% (n = 1,600). AID 1943, 2009;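 active means inhibition above the mean of all tested compounds plus 3 SD, cutoff set per campaign, cut at about 36% in these data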
FID counter trip = compounds displacing fluorescent DNA intercalator, artefact control for HCV NS3 helicase inhibitor project, biochemical, FID fluorescence, triplicate. DNA fluorescent intercalator displacement. AID 1945, 2009. actives 4% (n = 1,600). inhibition, % at 7.9 µM. shares compounds with NS3 helicase inh;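 further: 0% = vehicle and 100% = reference compound; higher means more displacement of ethidium bromide from the DNA hairpin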
FID counter DR = compounds displacing fluorescent intercalator from DNA, dose response, counter-screen for HCV NS3 helicase inhibitor project, biochemical, fluorescence; AID 2172, 2009; IC50, µM; shares compounds with NS3 helicase inh; 120 tested, under 10 active; fluorescent intercalator displacement from DNA; call rule not given here
* = called active by the depositor; ? = inconclusive; / = no result given. In the library only some 2.5% were active in any assay of this set; here they are far more common. Unless noted, no stated cut-off is given here; in the data, active means inhibition above about 37%; inactive means the rest.

SMILES | NS3 helicase inh | MBD2 DNA inh | SUMO1 PPI mod | UHRF1 binding | Pemphigus Ab inh | DNMT1 block | NS3 helicase cf | FID counter trip | others
O=C(NCCc1ccccc1)c1cc(=O)c2ccccc2o1 | 11 | 1 | -8 | 4 | 111 | 0 | / | /
C/C(=N\NC(=O)c1ccccc1-n1cccc1)c1ccccn1 | / | -2 | -2 | 3 | 96 | 11 | / | /
COc1ccc2c(c1)cc(C(=O)N/N=C/c1c(O)c(C(=O)O)cc3ccccc13)n2C | 80* | -2 | 3 | 2 | ? | -7 | 104* | 14
O=C(NCC1CCCO1)c1ccc2c(c1)C(=O)N(C1CCCCC1)C2=O (stereo not drawn) | -8 | 3 | -26 | 0 | 89 | -3 | / | /
O=S(=O)(O)c1nc2ccccc2n1Cc1cccc2ccccc12 | 43* | / | / | / | / | / | 62* | -21
N#C/C(=C\c1ccc(O)c(O)c1)S(=O)(=O)c1ccccc1 | 38* | -7 | -11 | 1 | 101 | 2 | 58* | 17 | FID counter DR=>79
CCN(CC)S(=O)(=O)c1ccc(SCC(=O)c2c(N)n(C3CC3)c(=O)[nH]c2=O)nc1 | / | 6 | 6 | 3 | 100 | 4 | / | /
CCc1nc(SCC(=O)Nc2cc(C)on2)c2c(=O)n(C)c(=O)n(C)c2n1 | 8 | 1 | -1 | -1 | 110 | 1 | / | /
Cc1ccc(C(c2cc(Cl)c3cccnc3c2O)N2CCN(C)CC2)cc1 (stereo not drawn) | 42* | / | -2 | / | 114 | -4 | 70* | 67*
C#CCOCCOCCOCCNc1nc(N2CCN(C(=O)CCCCCCCCCCNC(=O)[C@H]([C@@H](C)CC)n3cc(CCCCCN)nn3)CC2)nc(N2CCN(C(=O)CCCCCCCCCCNC(=O)[C@H](CCCCN)n3cc(CCCC(=O)O)nn3)CC2)n1 | / | / | -175 | / | 116 | -69 | / | /
O=C(Cn1nc(-c2ccco2)ccc1=O)Nc1ccc(Br)cc1 | 40* | -5 | -16 | 0 | 109 | -6 | -16 | -4
COc1cc(/C=C2/SC(=S)NC2=O)ccc1OS(=O)(=O)c1ccc(C)cc1 | 53* | / | 16 | / | 90 | -5 | 59* | 31
COc1ccccc1COC(=O)c1cccc(S(=O)(=O)N2CCCC2)c1 | / | -4 | 1 | -3 | 105 | -1 | / | /
CSc1sccc1/C=C(/C#N)C(=O)c1ccco1 | 38* | 3 | 10 | 0 | 110 | 10 | -37 | 10
Cn1ncc(N=Cc2ccccc2O)c1C(=O)N1CCOCC1 | 2 | 2 | 0 | 0 | 113 | 7 | / | /
COc1cccc(CN(C)C[C@H]2OCc3cnnn3CCCC(=O)N([C@H](C)CO)C[C@@H]2C)c1 | / | -5 | -2 | -1 | / | 0 | / | /
CCCc1cc(=O)oc2cc(C)cc(OCC(=O)Nc3ccccn3)c12 | 14 | -6 | 0 | -1 | / | 2 | / | /
Cc1cc(C)c(NC(=O)c2ccc(CNS(=O)(=O)c3cc(C(F)(F)F)ccc3Cl)cc2)c(C)c1 | 36* | 1 | 2 | -1 | 101 | -9 | -4 | -14
CCOC(=O)c1c(N)sc2c1CCC(C)C2 (stereo not drawn) | 43* | -1 | -1 | -4 | 115 | -7 | -15 | -16
CCOC(=O)c1ccc(NC(=O)N2CCN(S(C)(=O)=O)CC2)cc1 | 3 | 0 | 0 | 4 | 96 | 1 | / | /
COCCn1c(=S)[nH]c2sc3c(c2c1=O)CCCC3 | 52* | 2 | 7 | 0 | 98 | 1 | -9 | -6
